In ChEMBL document CHEMBL3804770 (J Med Chem, 2016):
Calls of active or inactive are those of the source. The rule behind the calls is not given here.

Key:
[1] = Drug uptake in cytosol of human SKOV3 cells at 0.5 uM after 23 hrs by tubulin tracker green fluorescent dye based confocal microscopy; format: ADME, cell-based, SK-OV-3
Outline: (§1)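 SKOV-3 cells grown in α-MEM with 10% bovine growth serum, 2 mM L-glutamine, penicillin/streptomycin and fungizone were seeded on coverslips, cultured 24 h, then exposed to prodrug at 500 nM for 24 h under minimal light. Tubulin tracker green, 1 µM final in HBSS, added 45-60 min at 37 °C, then washed. Confocal imaging: tracker excitation 488 nm/emission 500-550 nm, prodrug excitation 633 nm/emission 650-800 nm, three random fields per treatment.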

[2] = Drug uptake in nucleus of human SKOV3 cells at 0.5 uM after 23 hrs by tubulin tracker green fluorescent dye based confocal microscopy; format: ADME, cell-based; settings: sk-ov-3, 23 h; outline: as §1
[3] = Photocytotoxicity against human SKOV3 cells assessed as cell viability incubated for 24 hrs under dark conditions followed by 5.6 mW/cm2 of laser illumination for 30 mins measured after 72 hrs by MTT assay; format: functional, cell-based; settings: SK-OV-3
Outline: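 SKOV-3 cells (5000/well) dosed from 2 mM DMSO stocks diluted in medium; after 24 h dark incubation, plates illuminated uncovered on orbital shaker with 690 nm diode laser, 5.6 mW/cm² for 30 min (10 J/cm²). Incubated a further 72 h, then MTT read at 570 nm with 650 nm background; viability as percentage of untreated controls.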

[4] = Photocytotoxicity against human SKOV3 cells assessed as cell viability incubated for 24 hrs under dark conditions followed by 5.6 mW/cm2 of laser illumination for 30 mins measured 72 hrs post drug wash out by MTT assay; format: functional, cell-based; settings: SK-OV-3
Outline: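 SKOV-3 cells (5000/well) held 24 h in the dark with drug, illuminated at 690 nm, 5.6 mW/cm², 30 min (10 J/cm²). Medium then replaced with fresh medium to remove released material, followed by 72 h incubation and MTT readout (570 nm, 650 nm background), viability relative to untreated wells.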

[5] = Ratio of photocytotoxic IC50 for human SKOV3 cells measured after drug wash out to photocytotoxic IC50 for human SKOV3 cells measured before drug wash out; format: functional, SK-OV-3
[6] = Drug degradation in complete medium at 10 uM after 96 hrs by HPLC analysis under dark conditions
Tubulin (Sus scrofa) [7] = biological target: T1, Tubulin (Sus scrofa) (UniProt P02554+P02550); test: Induction of porcine brain tubulin polymerization at 30 uM measured every 2 mins for 1 hr by fluorescence analysis in presence of GTP
T1 sequence (P02550 whole entry, looked up): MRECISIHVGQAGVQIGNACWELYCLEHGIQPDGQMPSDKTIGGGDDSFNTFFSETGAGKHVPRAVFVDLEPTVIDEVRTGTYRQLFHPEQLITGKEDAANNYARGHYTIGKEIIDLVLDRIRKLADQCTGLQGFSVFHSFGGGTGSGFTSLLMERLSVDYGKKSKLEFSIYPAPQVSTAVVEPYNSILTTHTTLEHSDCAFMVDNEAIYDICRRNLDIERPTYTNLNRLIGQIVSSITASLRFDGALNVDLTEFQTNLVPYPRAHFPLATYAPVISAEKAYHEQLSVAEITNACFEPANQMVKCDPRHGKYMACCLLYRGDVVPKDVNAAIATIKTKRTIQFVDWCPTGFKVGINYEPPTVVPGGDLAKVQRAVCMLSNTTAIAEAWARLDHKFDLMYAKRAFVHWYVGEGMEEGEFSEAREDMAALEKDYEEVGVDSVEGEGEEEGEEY
T1 sequence (P02554 whole entry, looked up): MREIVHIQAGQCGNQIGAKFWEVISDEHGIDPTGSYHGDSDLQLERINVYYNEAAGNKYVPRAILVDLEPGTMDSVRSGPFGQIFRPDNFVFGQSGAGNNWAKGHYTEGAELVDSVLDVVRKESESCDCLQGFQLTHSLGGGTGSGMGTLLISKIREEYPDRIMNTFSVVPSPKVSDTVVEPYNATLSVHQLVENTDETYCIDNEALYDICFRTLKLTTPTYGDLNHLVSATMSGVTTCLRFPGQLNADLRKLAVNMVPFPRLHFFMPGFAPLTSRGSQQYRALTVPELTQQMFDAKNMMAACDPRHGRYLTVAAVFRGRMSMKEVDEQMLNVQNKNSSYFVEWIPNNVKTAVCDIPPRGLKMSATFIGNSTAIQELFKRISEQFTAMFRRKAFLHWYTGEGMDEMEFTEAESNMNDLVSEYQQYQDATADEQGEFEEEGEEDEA
Outline: (§2)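 Fluorescence-based tubulin polymerization kit. Compound in DMSO diluted with water, then combined with tubulin and GTP in buffer at 37 °C. Fluorescence (excitation 360 nm, emission 450 nm) read every 2 min for 1 h.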

[8] = Dark cytotoxicity against human SKOV3 cells assessed as cell viability after 72 hrs by MTT assay; format: cell-based; settings: SK-OV-3, 72 h
Outline: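 SKOV-3 cells seeded at 5000/well, incubated 24 h, then treated from 2 mM DMSO stocks diluted in medium to final concentrations; kept in the dark 72 h. MTT ([…]) added, formazan dissolved in DMSO, absorbance 570 nm minus 650 nm background; viability as percentage of untreated wells.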

Tubulin (Sus scrofa) [9] = biological target: T1, Tubulin (Sus scrofa); test: Induction of porcine brain tubulin polymerization at 1.5 uM irradiated with 5.6 mW/cm2 of far-red light for 30 mins measured every 2 mins for 1 hr by fluorescence analysis
[10] = Retention time of the compound at 10 uM by HPLC analysis; format: physicochemical
Outline: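 Complete medium containing 10 µM compound held at 37 °C in the dark. Samples were extracted into dichloromethane, dried, and taken up in 5% DMSO in ACN. Isocratic HPLC with 90% ACN/10% 10 mM ammonium acetate at 0.5 mL/min; detection by diode array at 675 nm.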

Tubulin (Sus scrofa) [11] = biological target: T1, Tubulin (Sus scrofa); test: Induction of porcine brain tubulin polymerization at 3 uM after 40 mins by fluorescence analysis in presence of GTP; outline: as §2
[12] = nOctanol-phosphate buffer partition coefficient, log D of the compound at pH 7.4 incubated for 3 hrs in dark condition by fluorimeter; format: physicochemical; settings: octanol/water, pH 7.4, 3 h
[13] = Ratio of compound IC50 to PTX IC50 for dark cytotoxicity against human SKOV3 cells; format: cell-based, SK-OV-3; settings: read-out: Ratio IC50
[14] = Retention time of the compound in DMSO treated with (Pc-(L-PTX)2) by mass spectroscopy/HPLC analysis; format: physicochemical
[15] = Drug degradation […] at 10 uM after 24 hrs by HPLC analysis under dark conditions; format: physicochemical; settings: read-out: Drug degradation
Outline: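 10 μM solution in complete cell culture medium, made from DMSO stock, kept at 37 °C in the dark. Aliquots taken at 0, 2, 24, 48, 96 and 168 h, extracted with dichloromethane, reconstituted in 5% DMSO in ACN. Analysed by isocratic HPLC (90% ACN/10% 10 mM ammonium acetate, 0.5 mL/min); remaining percentage versus t = 0, three experiments.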

Row | SMILES | Drug uptake [1] | Drug uptake [2] | IC50 [3] [nM] | IC50 [4] [nM] | Ratio IC50 [5] | degraded at 96 h, 10 µM [6] [%] | Activity (Tubulin (Sus scrofa) [7]) | IC50 [8] [nM] | Activity (Tubulin (Sus scrofa) [9]) | Retention_time [10] [min] | Activity (Tubulin (Sus scrofa) [11]) | logD [12] | selectivity ratio [13] | Retention_time [14] [min] | degraded at 24 h, 10 µM [15] [%]
1 | CC(=O)O[C@H]1C(=O)[C@@]2(C)[C@H]([C@H](OC(=O)c3ccccc3)[C@]3(O)C[C@H](OC(=O)[C@H](OC(=O)/C=C/N4CCN(CCO[Si]5(OCCN6CCN(/C=C/C(=O)O[C@@H](C(=O)O[C@H]7C[C@@]8(O)[C@@H](OC(=O)c9ccccc9)[C@@H]9[C@]%10(OC(C)=O)CO[C@@H]%10C[C@H](O)[C@@]9(C)C(=O)[C@H](OC(C)=O)C(=C7C)C8(C)C)[C@@H](NC(=O)c7ccccc7)c7ccccc7)CC6)n6c7c8ccccc8c6/N=C6N=C(/N=c8/c9ccccc9/c(n85)=N/C5=NC(=N\7)/c7ccccc75)c5ccccc5\6)CC4)[C@@H](NC(=O)c4ccccc4)c4ccccc4)C(C)=C1C3(C)C)[C@]1(OC(C)=O)CO[C@@H]1C[C@@H]2O | Active | Not Active | 3.9 | 89 | 23 | < 7 | inactive | 910 | Active | 32 | inactive | > 3.1 | 190 | – | –
2 | CC(=O)O[C@H]1C(=O)[C@@]2(C)[C@H]([C@H](OC(=O)c3ccccc3)[C@]3(O)C[C@H](OC(=O)[C@H](O)[C@@H](NC(=O)c4ccccc4)c4ccccc4)C(C)=C1C3(C)C)[C@]1(OC(C)=O)CO[C@@H]1C[C@@H]2O [PACLITAXEL] | – | – | – | – | – | – | – | 4.7 | – | – | – | – | – | 11 | –
3 | CC(=O)O[C@H]1C(=O)[C@@]2(C)[C@H](O)C[C@@H]3OC[C@]3(OC(C)=O)[C@@H]2[C@@H](OC(=O)c2ccccc2)[C@]2(O)C[C@@H](OC(=O)[C@@H](OC(=O)CCC(=O)N3CCN(CCO[Si]4(OCCN5CCN(C(=O)CCC(=O)O[C@@H](C(=O)O[C@@H]6C[C@@]7(O)[C@H](OC(=O)c8ccccc8)[C@H]8[C@@]9(OC(C)=O)CO[C@H]9C[C@@H](O)[C@]8(C)C(=O)[C@H](OC(C)=O)C(=C6C)C7(C)C)[C@H](NC(=O)c6ccccc6)c6ccccc6)CC5)n5c6c7ccccc7c5/N=C5N=C(/N=c7/c8ccccc8/c(n74)=N/C4=NC(=N\6)/c6ccccc64)c4ccccc4\5)CC3)[C@H](NC(=O)c3ccccc3)c3ccccc3)C(C)=C1C2(C)C (some centres undefined) | Active | Not Active | 24 | 53 | 2 | 14 | inactive | 1280 | inactive | 21 | inactive | > 3.1 | 270 | – | 4
